# Results taken from ChEMBL document CHEMBL1123247, “Nucleoside conjugates. 7. Synthesis and antitumor activity of 1-beta-D-arabinofuranosylcytosine conjugates of ether lipids” (J Med Chem, 1986).
# Assays:
# AMML = experiment: Compound was tested for the inhibition of AMML (acute myelomonocytic leukemia); type: functional, cell-based; conditions: Homo sapiens
# Method in brief: (§1)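 Human leukemia and solid tumor cells in culture were exposed to compound for 48 h. Viability was scored by trypan blue dye exclusion. IC50 (50% inhibition) was estimated from response curves of three separate experiments.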
# CML/BC = experiment: Compound was tested for the inhibition of CML/BC(chronic myeloid leukemia, blast crisis); type: functional, cell-based; conditions: Homo sapiens; method in brief: as §1
# Glioblastoma cell line = experiment: Compound was tested for the inhibition of glioblastoma; type: functional, cell-based; conditions: Homo sapiens; method in brief: as §1
# HL-60 = experiment: Compound was tested for the inhibition of human HL60 Leukemia; type: functional, cell-based; method in brief: as §1
# L1210 [1] = experiment: Antitumor activity was determined against the ip implanted L1210 leukemia in mice by range in survival days at 5 mg/kg (treatment of 1-5qd schedule) dosage; Range is 8-9; type: functional, Mus musculus; conditions: route intraperitoneal
# Method in brief: (§2)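 DBA/2J mice, 23-28 g, in groups of 6, were inoculated ip with 1×10^6 L1210 cells on day 0. Dosing was ip starting 24 h later on the stated daily schedules. Conjugates were given as sonicated solutions and reference prodrugs as suspensions in 0.9% NaCl with 0.5% Tween-80. Mice were observed daily until death or 45 days. Median survival T/C was calculated from survivors per NCI protocols.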
# L1210 [2] = experiment: Antitumor activity against the ip implanted L1210 leukemia in mice expressed as optimal dose (1-5qd treatment schedule) required to produce greatest increase in life span was determined; type: functional, Mus musculus
# Method in brief: (§3)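 DBA/2J mice, groups of 6 (23-28 g), were inoculated ip with 1 × 10^6 L1210 cells on day 0. Dosing was ip from 24 h, in 0.9% NaCl with 0.5% Tween-80 (sonicated solution or suspension). Mice were observed daily until death or day 45. Median survival T/C followed NCI protocols, and ILS = (T/C − 1) × 100. Active range means doses giving ILS ≥25%; optimal dose means greatest ILS.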
# L1210 [3] = experiment: Antitumor activity was determined against the ip implanted L1210 leukemia in mice by 45-day survivors in mice at 5 mg/kg (treatment of 1-5qd schedule) dosage; type: functional, Mus musculus; conditions: route intraperitoneal
# Method in brief: (§4)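 DBA/2J mice in groups of 6 (wt 23-28 g) were inoculated ip with 1×10^6 L1210 cells on day 0. Dosing was ip from 24 h, in 0.9% NaCl with 0.5% Tween-80 (conjugates sonicated), across a range of doses. Mice were observed daily until death or 45 days. Median T/C was computed from survivors per NCI protocols, and ILS = (T/C − 1)×100.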
# L1210 [4] = experiment: Antitumor activity was determined against the ip implanted L1210 leukemia in mice by percent increase in life span at 5 mg/kg (treatment of 1-5qd schedule) dosage; type: functional, Mus musculus; conditions: route intraperitoneal; method in brief: as §4
# L1210 [5] = experiment: Antitumor activity was determined against the ip implanted L1210 leukemia in mice by percent median survival rate (treated/control) at 5 mg/kg (treatment of 1-5qd schedule) dosage; 9.0/8.0; type: functional, Mus musculus; conditions: route intraperitoneal; method in brief: as §2
# NSCLC = experiment: Compound was tested for the inhibition of non- small cell lung cancer; type: functional, cell-based; conditions: Homo sapiens; method in brief: as §1
# [6] = system: Small cell lung cancer cell line; experiment: Compound was tested for the inhibition of small cell lung cancer; type: functional, cell-based; conditions: Homo sapiens; method in brief: as §1
# L1210 [7] = experiment: Antitumor activity was determined against the ip implanted L1210 leukemia in mice by percent median survival rate (treated/control) at 300 mg/kg (treatment of 1qd schedule) dosage; 9.5/8.0; type: functional, Mus musculus; conditions: route intraperitoneal; method in brief: as §2
# L1210 [8] = experiment: Antitumor activity was determined against the ip implanted L1210 leukemia in mice by range in survival days at 300 mg/kg (treatment of 1qd schedule) dosage; Range is 9-10; type: functional, Mus musculus; conditions: route intraperitoneal; method in brief: as §2
# L1210 [9] = experiment: Antitumor activity was determined against the ip implanted L1210 leukemia in mice by range in survival days at 80 mg/kg (treatment of 1-5qd schedule) dosage; Range is 17-18; type: functional, Mus musculus; conditions: route intraperitoneal; method in brief: as §2
# L1210 [10] = experiment: Antitumor activity against the ip implanted L1210 leukemia in mice expressed as optimal dose (1 qd treatment schedule) required to produce greatest increase in life span was determined; type: functional, Mus musculus; method in brief: as §3
# L1210 [11] = experiment: Antitumor activity was determined against the ip implanted L1210 leukemia in mice by change in […] at 80 mg/kg (treatment of 1-5qd schedule) dosage; type: functional, Mus musculus; conditions: route intraperitoneal
# Method in brief: (§5)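 DBA/2J mice, 6 per group (wt 23-28 g), inoculated ip with 1×10^6 L1210 cells on day 0. Treatment was given ip in 0.9% NaCl with 0.5% Tween-80, starting 24 h later. Weight change was taken on day 8. Mice were observed daily until death or 45 days. Median survival T/C and %ILS = (T/C − 1) × 100 came from survivors per NCI protocols, and 45-day survivors were counted.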
# L1210 [12] = experiment: Antitumor activity was determined against the ip implanted L1210 leukemia in mice by change in […] at 300 mg/kg (treatment of 1qd schedule) dosage; type: functional, Mus musculus; conditions: route intraperitoneal; method in brief: as §5
# L1210 [13] = experiment: Antitumor activity was determined against the ip implanted L1210 leukemia in mice by 45-day survivors in mice at 300 mg/kg (treatment of 1qd schedule) dosage; type: functional, Mus musculus; conditions: route intraperitoneal; method in brief: as §4
# L1210 [14] = experiment: Antitumor activity was determined against the ip implanted L1210 leukemia in mice by 45-day survivors in mice at 80 mg/kg (treatment of 1-5qd schedule) dosage; type: functional, Mus musculus; conditions: route intraperitoneal; method in brief: as §4
# L1210 [15] = experiment: Antitumor activity was determined against the ip implanted L1210 leukemia in mice by percent increase in life span at 80 mg/kg (treatment of 1-5qd schedule) dosage; type: functional, Mus musculus; conditions: route intraperitoneal; method in brief: as §4
# L1210 [16] = experiment: Antitumor activity was determined against the ip implanted L1210 leukemia in mice by percent median survival rate (treated/control) at 80 mg/kg (treatment of 1-5qd schedule) dosage; 18.0/7.0; type: functional, Mus musculus; conditions: route intraperitoneal; method in brief: as §2
# L1210 [17] = experiment: Antitumor activity was determined against the ip implanted L1210 leukemia in mice by percent increase in life span at 300 mg/kg (treatment of 1qd schedule) dosage; type: functional, Mus musculus; conditions: route intraperitoneal; method in brief: as §4
# P388 [18] = experiment: Antitumor activity was determined against the ip implanted P388 leukemia in mice by percent increase in life span at 60 mg/kg (1-5qd treatment schedule) dosage; type: functional, Mus musculus; conditions: route intraperitoneal
# Method in brief: (§6)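 DBA/2J mice, 23-33 g, in groups of 6, were inoculated ip with 1×10^6 P388 cells on day 0. Dosing was ip from 24 h on the stated schedules, in 0.9% NaCl with 0.5% Tween-80 (sonicated solution or suspension). Survival was followed daily until death or 45 days. Median T/C was calculated from survivors per NCI protocols, with ILS = (T/C − 1) × 100.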
# P388 [19] = experiment: Antitumor activity was determined against the ip implanted P388 leukemia in mice by percent median survival rate (treated/control) at 300 mg/kg (1 qd treatment schedule) dosage; 12.5/11.0; type: functional, Mus musculus; conditions: route intraperitoneal
# P388 [20] = experiment: Antitumor activity was determined against the ip implanted P388 leukemia in mice by 45-day survivors in mice at 300 mg/kg (1 qd treatment schedule) dosage; type: functional, Mus musculus; conditions: route intraperitoneal; method in brief: as §6
# P388 [21] = experiment: Antitumor activity was determined against the ip implanted P388 leukemia in mice by 45-day survivors in mice at 60 mg/kg (1-5qd treatment schedule) dosage; type: functional, Mus musculus; conditions: route intraperitoneal; method in brief: as §6
# P388 [22] = experiment: Antitumor activity was determined against the ip implanted P388 leukemia in mice by percent median survival rate (treated/control) at 60 mg/kg (1-5qd treatment schedule) dosage; 21.0/12.0; type: functional, Mus musculus; conditions: route intraperitoneal
# P388 [23] = experiment: Antitumor activity against ip implanted P388 leukemia in mice expressed as active dose range (1-5qd treatment schedule) required to produce increase in life span by >25% was determined; Range is 60-80; type: functional, Mus musculus
# Method in brief: (§7)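 P388 leukemia: 1 × 10^6 cells were given ip on day 0 to DBA/2J mice, groups of 6 (23-33 g). Treatment was ip from 24 h after inoculation, vehicle 0.9% NaCl with 0.5% Tween-80. Mice were observed daily until death or 45 days. Median survival T/C was calculated from survivors per NCI protocols, and ILS = (T/C − 1) × 100. Active range means doses giving ILS ≥25%; optimal dose means greatest ILS.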
# P388 [24] = experiment: Antitumor activity was determined against the ip implanted P388 leukemia in mice by range in survival days at 60 mg/kg (1-5qd treatment schedule) dosage; Range is 18-21; type: functional, Mus musculus; conditions: route intraperitoneal
# P388 [25] = experiment: Antitumor activity was determined against the ip implanted P388 leukemia in mice by change in […] at 300 mg/kg (1 qd treatment schedule) dosage; type: functional, Mus musculus; conditions: route intraperitoneal
# Method in brief: (§8)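 P388 leukemia, 1×10^6 cells implanted ip on day 0 into DBA/2J mice, groups of 6 (wt 23-33 g). Dosing ip started 24 h post-inoculation, vehicle 0.9% NaCl containing 0.5% Tween-80. Animals were observed daily until death or 45 days. Outputs were weight change, median survival T/C from survivors per NCI protocols, and %ILS = (T/C − 1) × 100.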
# P388 [26] = experiment: Antitumor activity was determined against the ip implanted P388 leukemia in mice by change in […] at 60 mg/kg (1-5qd treatment schedule) dosage; type: functional, Mus musculus; conditions: route intraperitoneal; method in brief: as §8
# P388 [27] = experiment: Antitumor activity was determined against the ip implanted P388 leukemia in mice by range in survival days at 300 mg/kg (1 qd treatment schedule) dosage; Range is 3-18; type: functional, Mus musculus; conditions: route intraperitoneal
# P388 [28] = experiment: Antitumor activity was determined against the ip implanted P388 leukemia in mice by percent increase in life span at 300 mg/kg (1 qd treatment schedule) dosage; type: functional, Mus musculus; conditions: route intraperitoneal; method in brief: as §6
# P388 [29] = experiment: Antitumor activity against the ip implanted P388 leukemia in mice expressed as optimal dose (1-5qd treatment schedule) required to produce greatest increase in life span was determined; type: functional, Mus musculus; parameters: unit: mg/kg; method in brief: as §7
# P388 [30] = experiment: Antitumor activity against the ip implanted P388 leukemia in mice expressed as optimal dose (1 qd treatment schedule) required to produce greatest increase in life span was determined; type: functional, Mus musculus; method in brief: as §7
# L1210 [31] = experiment: Antitumor activity against ip implanted L1210 leukemia in mice expressed as active dose range (1-5qd treatment schedule) required to produce increase in life span by >25% was determined; Range is 10-120
smiles,measurement,setting,value
CCCCCCCCCCCCCCCCCCOC[C@H](COP(=O)([O-])OCC[N+](C)(C)C)OC [(R)-EDELFOSINE],IC50,AMML,3.3 µM
same,IC50,CML/BC,1.5 µM
same,IC50,Glioblastoma cell line,20 µM
same,IC50,HL-60,2.5 µM
same,Range,L1210 [1],8
same,Optimal dose,L1210 [2],5 mg/kg/day
same,Survivors,L1210 [3],0
same,ILS,L1210 [4],13
same,T/C,L1210 [5],9%
same,IC50,NSCLC,21 µM
same,IC50,[6],24 µM
CCCCCCCCCCCCCCCCCCOCC(COP(=O)(O)OP(=O)(O)OC[C@H]1O[C@@H](n2ccc(N)nc2=O)[C@@H](O)[C@@H]1O)OC (mixture of isomers),IC50,AMML,2.3 µM
same,IC50,CML/BC,1.2 µM
same,IC50,Glioblastoma cell line,47 µM
same,IC50,HL-60,13 µM
same,median survival time,L1210 [7],9.5 days
same,Range,L1210 [8],9
same,Range,L1210 [9],17
same,Optimal dose,L1210 [2],80 mg
same,Optimal dose,L1210 [10],300 mg/kg/day
same,Weight change,L1210 [11],-1.53 g mouse-1
same,Weight change,L1210 [12],2.58 g mouse-1
same,Survivors,L1210 [13],0
same,Survivors,L1210 [14],0
same,ILS,L1210 [15],157
same,T/C,L1210 [16],18%
same,ILS,L1210 [17],12
same,IC50,NSCLC,38 µM
same,ILS,P388 [18],75
same,T/C,P388 [19],12.5%
same,Survivors,P388 [20],0
same,Survivors,P388 [21],0
same,T/C,P388 [22],21%
same,Active dose range,P388 [23],60 mg/kg/day
same,Range,P388 [24],18
same,Weight change,P388 [25],0.38 g mouse-1
same,Weight change,P388 [26],0.04 g mouse-1
same,Range,P388 [27],3
same,ILS,P388 [28],14
same,Optimal dose,P388 [29],60 mg
same,Optimal dose,P388 [30],300 mg
same,IC50,[6],> 100 µM
same,Active dose range,L1210 [31],10 mg/kg/day
